According to ChEMBL document CHEMBL3352507, “Preparation and antimalarial activity of a novel class of carbohydrate-derived, fused thiochromans” (Eur J Med Chem, 2014):

What was measured:
[1] = Cytotoxicity against human WI38 cells assessed as cell viability at 10 uM after 48 hrs by SRB assay; format: cell-based, WI-38; conditions: read-out: Activity
Procedure, shortened: (§1)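 WI-38 fibroblasts (passages 21–50) were seeded at 10 000 cells/well for 24 h, then exposed for 48 h to compound dissolved in DMSO and diluted in medium. Viable cells were fixed with cold 50% trichloroacetic acid and stained with sulforhodamine B. Bound dye was extracted with 10 mM Tris base and read at 540 nm. Viability relative to drug-free cells.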

Plasmodium falciparum [2] = test: Antimalarial activity against Plasmodium falciparum FCR3 after 48 hrs by parasite lactate dehydrogenase assay; format: functional, organism-based; conditions: FCR3, 48 h
Procedure, shortened: (§2)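 Parasite survival read by parasite lactate dehydrogenase (pLDH) assay. Single-concentration prescreen at […]; compounds with 0–15% survival were taken to dose–response. Ten three-fold serial dilutions in triplicate, incubated 48 h in a gassed airtight box, developed with NBT/PES. IC50 from sigmoidal curve of % survival relative to control against log concentration.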

[3] = Cytotoxicity against human WI38 cells assessed as cell viability at 0.1 uM after 48 hrs by SRB assay; format: cell-based, WI-38; conditions: read-out: Activity; procedure, shortened: as §1
[4] = Cytotoxicity against human WI38 cells assessed as cell viability at 100 uM after 48 hrs by SRB assay; format: cell-based, WI-38; conditions: read-out: Activity; procedure, shortened: as §1
[5] = Cytotoxicity against human WI38 cells assessed as cell viability at 0.01 uM after 48 hrs by SRB assay; format: cell-based, WI-38; conditions: read-out: Activity; procedure, shortened: as §1
Plasmodium falciparum [6] = test: Antimalarial activity against Plasmodium falciparum 3D7 after 48 hrs by parasite lactate dehydrogenase assay; format: functional, organism-based; conditions: 3D7, 48 h; procedure, shortened: as §2
[7] = Cytotoxicity against human WI38 cells assessed as cell viability at 1 uM after 48 hrs by SRB assay; format: cell-based, WI-38; conditions: read-out: Activity; procedure, shortened: as §1
[8] = Cytotoxicity against human WI38 cells after 48 hrs by SRB assay; format: cell-based; conditions: WI-38, 48 h
Procedure, shortened: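 WI-38 human fetal lung fibroblasts (passages 21–50) in EMEM with 10% FBS, 2 mM L-glutamine and gentamicin, at 37 °C and 5% CO2. Seeded at 10 000 cells/well, grown 24 h, then given compound in DMSO diluted in medium to 5 concentrations for 48 h. Cells were fixed with cold 50% TCA and stained with SRB, and dye was read at 540 nm. IC50 by non-linear regression against untreated controls.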

Compound: c1ccc(COC[C@H]2O[C@@H]3c4ccccc4SC[C@@H]3[C@@H](OCc3ccccc3)[C@@H]2OCc2ccccc2)cc1
- viability at 48 h, 10 µM [1]: 85%
- IC50 (Plasmodium falciparum [2]): 2.05 µM
- viability at 48 h, 0.1 µM [3]: 98.6%
- viability at 48 h, 100 µM [4]: 58.1%
- viability at 48 h, 0.01 µM [5]: 100%
- IC50 (Plasmodium falciparum [6]): 3.46 µM
- viability at 48 h, 1 µM [7]: 97.6%
- IC50 [8]: > 100 µM

Compound: Cc1ccc2c(c1)[C@H]1O[C@H](COCc3ccccc3)[C@@H](OCc3ccccc3)[C@H](OCc3ccccc3)[C@H]1CS2
- viability at 48 h, 10 µM [1]: 90%
- IC50 (Plasmodium falciparum [2]): 3.37 µM
- viability at 48 h, 0.1 µM [3]: 96.3%
- viability at 48 h, 100 µM [4]: 72.8%
- viability at 48 h, 0.01 µM [5]: 97%
- IC50 (Plasmodium falciparum [6]): > 100 µM
- viability at 48 h, 1 µM [7]: 97%
- IC50 [8]: > 100 µM

Compound: COc1ccc2c(c1)[C@H]1O[C@H](COCc3ccccc3)[C@@H](OCc3ccccc3)[C@H](OCc3ccccc3)[C@H]1CS2
- viability at 48 h, 10 µM [1]: 90.8%
- IC50 (Plasmodium falciparum [2]): 1.73 µM
- viability at 48 h, 0.1 µM [3]: 95.8%
- viability at 48 h, 100 µM [4]: 61%
- viability at 48 h, 0.01 µM [5]: 97%
- IC50 (Plasmodium falciparum [6]): > 100 µM
- viability at 48 h, 1 µM [7]: 93.8%
- IC50 [8]: > 100 µM

Compound: Cc1cccc2c1SC[C@@H]1[C@@H](OCc3ccccc3)[C@H](OCc3ccccc3)[C@@H](COCc3ccccc3)O[C@H]21
- viability at 48 h, 10 µM [1]: 85.4%
- IC50 (Plasmodium falciparum [2]): 2.26 µM
- viability at 48 h, 0.1 µM [3]: 99.5%
- viability at 48 h, 100 µM [4]: 68.8%
- viability at 48 h, 0.01 µM [5]: 103%
- IC50 (Plasmodium falciparum [6]): > 100 µM
- viability at 48 h, 1 µM [7]: 97.5%
- IC50 [8]: > 100 µM

Compound: Cc1ccc2c(c1)[C@H]1O[C@H](COCc3ccccc3)[C@@H](OCc3ccccc3)[C@H](OCc3ccccc3)[C@H]1C[S@+]2[O-]
- viability at 48 h, 10 µM [1]: 95.9%
- IC50 (Plasmodium falciparum [2]): 4.11 µM
- viability at 48 h, 0.1 µM [3]: 101%
- viability at 48 h, 100 µM [4]: 69.7%
- viability at 48 h, 0.01 µM [5]: 103%
- IC50 (Plasmodium falciparum [6]): > 100 µM
- viability at 48 h, 1 µM [7]: 99.1%
- IC50 [8]: > 100 µM

Compound: COc1ccc2c(c1)[C@H]1O[C@H](COCc3ccccc3)[C@@H](OCc3ccccc3)[C@H](OCc3ccccc3)[C@H]1C[S@+]2[O-]
- viability at 48 h, 10 µM [1]: 95.8%
- IC50 (Plasmodium falciparum [2]): 2.62 µM
- viability at 48 h, 0.1 µM [3]: 100%
- viability at 48 h, 100 µM [4]: 79.9%
- viability at 48 h, 0.01 µM [5]: 99.8%
- IC50 (Plasmodium falciparum [6]): 2.75 µM
- viability at 48 h, 1 µM [7]: 97.4%
- IC50 [8]: > 100 µM

Compound: CC(C)(C)c1ccc2c(c1)[C@H]1O[C@H](COCc3ccccc3)[C@@H](OCc3ccccc3)[C@H](OCc3ccccc3)[C@H]1C[S@+]2[O-]
- viability at 48 h, 10 µM [1]: 92.8%
- IC50 (Plasmodium falciparum [2]): 0.33 µM
- viability at 48 h, 0.1 µM [3]: 102%
- viability at 48 h, 100 µM [4]: 55.9%
- viability at 48 h, 0.01 µM [5]: 102%
- IC50 (Plasmodium falciparum [6]): 0.3 µM
- viability at 48 h, 1 µM [7]: 100%
- IC50 [8]: > 100 µM
